Rows were chosen to be rich in hits. Some 12% of all compounds tested hit in one or more screens of this group.
WT yeast gro inh = growth inhibition of WT yeast, mitochondrial fusion screen. AID 1362. inhibition, % at 10 µM. 2.1% of 190,000 active. mitochondrial fusion phenotypic screen, WT strain; in the data active means inhibition above about 58%; tested in S. cerevisiae
KCC2 mod = modulates chloride dependent transport by human KCC2; Q9H2X9; KCC2 cells, thallium flux FluoZin-2 fluorescence; B-score of Tl+ flux slope (higher = more flux/activation; lower = inhibition) at 10 µM; 2.2% of 190,000 active; AID 1456;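 active means thallium flux slope and its plate-corrected score both differing from the plate sample mean at a set confidence after two filtering rounds, in either direction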;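 further: slope of fluorescence scaled to starting intensity during 10 to 20 s after thallium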
ROMK mod = modulates human ROMK potassium channel activity. Tet-inducible ROMK, thallium flux fluorescence; actives lie on both sides. B-score at 10 µM. 2% of 130,000 active;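 active means signal ratio slope over the read window, or its plate-corrected B-score, at least 3 SD from the plate mean, either direction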;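 further: B-score of the F/F0 ratio slope over 7 to 12 s after thallium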
Diaph act CS = counter-screen for diaphorase-based assays: diaphorase activators and chemical reducers | 0.005% of 190,000 active | activation factor at 20 µM | Diaphorase/resazurin coupled assay, resorufin fluorescence, 16 min; active compounds read high; 1 = vehicle wells, 0 = NADH-free wells;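 active means diaphorase activity raised at least twofold by the compound at 20 µM; inactive means activation factor below 2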
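Material: purified diaphorase enzyme from Clostridium kluyveri / Medium: HEPES pH 7.4 buffer with MgCl2 and Tween 20 / Schedule: enzyme reaction of 16 min at room temperature / Measured by: resorufin fluorescence, excitation 544 nm, emission 590 nm / Evaluation: rise in resorufin formation, marking diaphorase activation or chemical reduction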
L major viab = inhibitors of Leishmania major promastigote growth; Leishmania major promastigotes, resazurin fluorescence viability; AID 1063; inhibition, % at 10 µM; 9% of 200,000 active; in the data active means inhibition above about 50%;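 further: promastigotes grown with compound for 44 hours at 28 °C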
Diaph inh CS = counter-screen for diaphorase-based assays: diaphorase inhibitors and chemical oxidizers; diaphorase resazurin-to-resorufin fluorescence, NADH, 16 min; bacterial (C. kluyveri) enzyme, not human; inhibition, % at 20 µM; 0.69% of 190,000 active; AID 1217;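 active means primary screen inhibition at 20 µM above a set limit, cut at about 50% in these data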;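 further: plate controls were DMSO with full reaction for no effect and wells lacking NADH for full effect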
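Assay system: diaphorase enzyme from Clostridium kluyveri; Input: enzyme working solution with 0.14 U/mL diaphorase; Timing: 16 min at room temperature; Technique: resorufin fluorescence, excitation 544 nm, emission 590 nm; Benchmarks: positive control minus NADH, DMSO neutral control.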
Starred values were filed as active, the others as inactive; · = not tested or not shown.

SMILES	WT yeast gro inh	KCC2 mod	ROMK mod	Diaph act CS	L major viab	Diaph inh CS
COc1ccc(Nc2nc(N)nc(CN(C)C3CCCCC3)n2)cc1	-6.7	0.518	·	1.1	-3.8	-9.4
Fc1cccc(Cc2noc(CN3CCN(C4CCc5ccccc5C4)CC3)n2)c1 (configuration not stated)	26.3	·	-2.51	0.9	89.5*	12.4
Cc1sc2ncn(CC(=O)OC(C)C(=O)NC(C)(C)C)c(=O)c2c1C (configuration not stated)	1.9	0.223	-0.653	1	10.2	-2.3
CCCOc1ccc(C(=O)NCC(C)(C)N2CCOCC2)cc1	-17.5	0.45	0.82	0.9	-6.5	12.1
c1ccc(-c2ccc(C3=Nn4c(nnc4-c4cc(-c5ccccc5)n[nH]4)SC3)cc2)cc1	27.2	0.432	·	0.8	28.3	19.1
COCCCNC(=O)c1ccccc1SC	-7.3	1.36	-0.0543	0.9	-5.8	7.1
Cc1ccc2cc3cc(C(=O)NCCCN4CCc5ccccc5C4)oc3nc2c1	14.9	-1.95	·	1	97.3*	3.6
COc1ccc(COC(=O)N/N=C(\C)CC(=O)NCc2ccc(Cl)cc2)cc1	-6.2	-1.24	-0.218	0.8	1.2	20.2
COc1ccc(C(C)C)cc1S(=O)(=O)N1CCN(c2ccccc2)CC1	66.2*	-1.51	0.0729	0.8	2.6	20.6
Cc1ccc(S(=O)(=O)N(C)CCCC(=O)Nc2cccc3ccccc23)cc1	0.0	-2.92	-1.63	0.8	0.7	15.0
Cc1cc2cc(CN(CC3CCCO3)C(=S)Nc3ccccc3)c(=O)[nH]c2cc1C (configuration not stated)	11.8	-0.359	-0.121	0.8	67.6*	24.4
Cc1cc(NC(=O)CC(CN(C)S(=O)(=O)c2ccccc2)c2ccccc2)no1 (configuration not stated)	-7.2	-0.975	·	0.9	4.9	11.3
COc1ccc(/C=N/N2CCN(C3c4ccccc4-c4ccccc43)CC2)cc1O	7.1	0.346	·	0.8	66.8*	21.0
Cc1cccc2cc(CN(Cc3cccs3)C3(c4nnnn4C4CCCC4)CCCC3)c(=O)[nH]c12	19.1	-0.00317	·	0.8	72.9*	18.4
CN1CCN(CCC(=O)Nc2cccc(Br)c2)CC1	·	-0.393	·	·	·	·
CC(=O)c1cccc(CN2CCN(CCc3ccccc3)C(CCO)C2)c1 (configuration not stated)	4.6	0.319	1.56	1	67.6*	1.8
Cc1ccc(NC(NC(=O)c2cccs2)C(Cl)(Cl)Cl)cc1 (configuration not stated)	10.7	·	·	0.8	71.4*	22.8
Cc1c(CN(C)C)c2c(n1Cc1ccccc1)C(=O)c1ccccc1-2	15.6	0.554	·	0.8	74.7*	22.0
O=C(COc1ccc(S(=O)(=O)N2CCCC2)cc1)Nc1ccc2c(c1)OCCO2	-15.2	·	0.557	0.9	5.5	11.6
O=C(NCC(=O)N1CCN(S(=O)(=O)/C=C/c2ccccc2)CC1)c1ccc(Cl)cc1	·	0.479	·	·	·	·
COc1ccc(C(=O)NNC(=S)NC(=O)c2ccco2)cc1	48.4	10.1*	0.556	0.7	6.8	27.4
CC(C)Cn1c(N)c(C(=O)COC(=O)c2cc(-c3ccco3)nc3ccccc23)c(=O)n(C)c1=O	2.4	0.156	1.26	0.8	76.7*	20.3
Cn1c(CN2CCCCC2)nc2cc(NC(=O)c3ccc(Cl)cc3)ccc21	70.5*	-0.181	·	0.9	-2.0	8.5
CC(=O)CSc1ccc(-c2nc3cc(C)c(C)cc3[nH]2)cn1	-5.3	0.145	0.376	·	80.2*	·
CCC(C(=O)NC(C)(C)C)N(C(=O)Cn1nnc(-c2cccs2)n1)c1cnc2ccccc2c1 (configuration not stated)	10.3	-0.39	·	1	2.0	2.4

Compound activity: PubChem BioAssay, several laboratories
